Results taken from ChEMBL document CHEMBL5303300, “EUbOPEN Chemogenomics Library - Multiplex” (2023).
“And” between values parts separate entries of the source, which are not always exact repeats. Equal entries are not always repeated.

Experiments:
Fibroblast = assay: Multiplex assay against human fibroblast; format: toxicity, cell-based; details: number of replicates 2
Procedure, shortened: (§1)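 At seeding, live cells were stained with Hoechst33342, BioTracker Green Microtubule Cytoskeleton Dye, MitoTracker Red and Annexin V Alexa Fluor 680. After compound addition they were imaged on a CQ1 microscope at 37°C and 5% CO2, and CellPathfinder machine-learning gating sorted them into Hoechst high-intensity objects or normal cells, with normal cells further split into healthy, pyknosed or fragmented nuclei and pyknosed cells into mitotic or apoptotic. Tubulin, mitochondrial-mass and membrane-permeability phenotypes are given as per cents of cells with healthy nuclei.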

HEK-293T = assay: Multiplex assay against HEK293T; format: toxicity, cell-based; details: human, number of replicates 2; procedure, shortened: as §1
[1] = 12 h, 1 µM, compound concentration 1 uM
[2] = 12 h, 10 µM, compound concentration 10 uM
[3] = 24 h, 1 µM, compound concentration 1 uM
[4] = 24 h, 10 µM, compound concentration 10 uM
[5] = 48 h, 1 µM, compound concentration 1 uM
[6] = 48 h, 10 µM, compound concentration 10 uM

Cn1c(Nc2c(Cl)cccc2Cl)nc2ccc3nc[nH]c(=O)c3c21
Population Apoptotic (%) (Fibroblast; [1]): 43% and 47%
Population Fragmented Nuclei (%) (Fibroblast; [1]): 10% and 5%
Population Healthy Nuclei (%) (Fibroblast; [1]): 56% and 67%
Population Hoechst High Intensity Objects (%) (Fibroblast; [1]): 0%
Population Membrane Permeable-Phenotype (%) (Fibroblast; [1]): 10% and 6%
Population Mitochondria Different-Phenotype (%) (Fibroblast; [1]): 1% and 2%
Population Mitotic Cells (%) (Fibroblast; [1]): 56% and 52%
Population Normal (%) (Fibroblast; [1]): 100%
Population Pyknosed Nuclei (%) (Fibroblast; [1]): 32% and 26%
Population Tubulin-Different-Phenotype (%) (Fibroblast; [1]): 11% and 14%
Total Cell Count (Fibroblast; [1]): 169 and 189
Population Apoptotic (%) (Fibroblast; [2]): 40% and 37%
Population Fragmented Nuclei (%) (Fibroblast; [2]): 8% and 17%
Population Healthy Nuclei (%) (Fibroblast; [2]): 62% and 69%
Population Hoechst High Intensity Objects (%) (Fibroblast; [2]): 0%
Population Membrane Permeable-Phenotype (%) (Fibroblast; [2]): 10% and 5%
Population Mitochondria Different-Phenotype (%) (Fibroblast; [2]): 4% and 3%
Population Mitotic Cells (%) (Fibroblast; [2]): 59% and 62%
Population Normal (%) (Fibroblast; [2]): 100%
Population Pyknosed Nuclei (%) (Fibroblast; [2]): 28% and 12%
Population Tubulin-Different-Phenotype (%) (Fibroblast; [2]): 18% and 23%
Total Cell Count (Fibroblast; [2]): 156 and 195
Population Apoptotic (%) (Fibroblast; [3]): 53% and 47%
Population Fragmented Nuclei (%) (Fibroblast; [3]): 8% and 10%
Population Healthy Nuclei (%) (Fibroblast; [3]): 54% and 57%
Population Hoechst High Intensity Objects (%) (Fibroblast; [3]): 0%
Population Membrane Permeable-Phenotype (%) (Fibroblast; [3]): 12% and 11%
Population Mitochondria Different-Phenotype (%) (Fibroblast; [3]): 1% and 3%
Population Mitotic Cells (%) (Fibroblast; [3]): 46% and 52%
Population Normal (%) (Fibroblast; [3]): 100%
Population Pyknosed Nuclei (%) (Fibroblast; [3]): 36% and 32%
Population Tubulin-Different-Phenotype (%) (Fibroblast; [3]): 10% and 18%
Total Cell Count (Fibroblast; [3]): 152 and 202
Population Apoptotic (%) (Fibroblast; [4]): 43% and 41%
Population Fragmented Nuclei (%) (Fibroblast; [4]): 16% and 14%
Population Healthy Nuclei (%) (Fibroblast; [4]): 54% and 72%
Population Hoechst High Intensity Objects (%) (Fibroblast; [4]): 0%
Population Membrane Permeable-Phenotype (%) (Fibroblast; [4]): 9% and 6%
Population Mitochondria Different-Phenotype (%) (Fibroblast; [4]): 3% and 1%
Population Mitotic Cells (%) (Fibroblast; [4]): 56% and 58%
Population Normal (%) (Fibroblast; [4]): 100%
Population Pyknosed Nuclei (%) (Fibroblast; [4]): 28% and 13%
Population Tubulin-Different-Phenotype (%) (Fibroblast; [4]): 19% and 11%
Total Cell Count (Fibroblast; [4]): 152 and 183
Population Apoptotic (%) (Fibroblast; [5]): 59% and 61%
Population Fragmented Nuclei (%) (Fibroblast; [5]): 15% and 14%
Population Healthy Nuclei (%) (Fibroblast; [5]): 55% and 62%
Population Hoechst High Intensity Objects (%) (Fibroblast; [5]): 2% and 0%
Population Membrane Permeable-Phenotype (%) (Fibroblast; [5]): 17% and 10%
Population Mitochondria Different-Phenotype (%) (Fibroblast; [5]): 2%
Population Mitotic Cells (%) (Fibroblast; [5]): 40% and 38%
Population Normal (%) (Fibroblast; [5]): 97% and 100%
Population Pyknosed Nuclei (%) (Fibroblast; [5]): 29% and 23%
Population Tubulin-Different-Phenotype (%) (Fibroblast; [5]): 17% and 13%
Total Cell Count (Fibroblast; [5]): 128 and 187
Population Apoptotic (%) (Fibroblast; [6]): 94% and 87%
Population Fragmented Nuclei (%) (Fibroblast; [6]): 18%
Population Healthy Nuclei (%) (Fibroblast; [6]): 26% and 35%
Population Hoechst High Intensity Objects (%) (Fibroblast; [6]): 0%
Population Mitochondria Different-Phenotype (%) (Fibroblast; [6]): 0%
Population Mitotic Cells (%) (Fibroblast; [6]): 5% and 12%
Population Normal (%) (Fibroblast; [6]): 100%
Population Pyknosed Nuclei (%) (Fibroblast; [6]): 54% and 46%
Population Tubulin-Different-Phenotype (%) (Fibroblast; [6]): 37% and 16%
Total Cell Count (Fibroblast; [6]): 131 and 170
Population Apoptotic (%) (HEK-293T; [1]): 65% and 53%
Population Fragmented Nuclei (%) (HEK-293T; [1]): 4% and 5%
Population Healthy Nuclei (%) (HEK-293T; [1]): 77% and 80%
Population Hoechst High Intensity Objects (%) (HEK-293T; [1]): 16% and 8%
Population Membrane Permeable-Phenotype (%) (HEK-293T; [1]): 5% and 2%
Population Mitochondria Different-Phenotype (%) (HEK-293T; [1]): 17% and 11%
Population Mitotic Cells (%) (HEK-293T; [1]): 34% and 46%
Population Normal (%) (HEK-293T; [1]): 84% and 91%
Population Pyknosed Nuclei (%) (HEK-293T; [1]): 18% and 14%
Population Tubulin-Different-Phenotype (%) (HEK-293T; [1]): 41% and 37%
Total Cell Count (HEK-293T; [1]): 450 and 596
Population Apoptotic (%) (HEK-293T; [2]): 29% and 35%
Population Fragmented Nuclei (%) (HEK-293T; [2]): 1%
Population Healthy Nuclei (%) (HEK-293T; [2]): 81% and 86%
Population Hoechst High Intensity Objects (%) (HEK-293T; [2]): 4% and 5%
Population Membrane Permeable-Phenotype (%) (HEK-293T; [2]): 1% and 2%
Population Mitochondria Different-Phenotype (%) (HEK-293T; [2]): 17% and 12%
Population Mitotic Cells (%) (HEK-293T; [2]): 70% and 64%
Population Normal (%) (HEK-293T; [2]): 95% and 94%
Population Pyknosed Nuclei (%) (HEK-293T; [2]): 16% and 11%
Population Tubulin-Different-Phenotype (%) (HEK-293T; [2]): 40% and 36%
Total Cell Count (HEK-293T; [2]): 676 and 839
Population Apoptotic (%) (HEK-293T; [3]): 72% and 39%
Population Fragmented Nuclei (%) (HEK-293T; [3]): 7% and 10%
Population Healthy Nuclei (%) (HEK-293T; [3]): 78% and 79%
Population Hoechst High Intensity Objects (%) (HEK-293T; [3]): 10% and 7%
Population Membrane Permeable-Phenotype (%) (HEK-293T; [3]): 2%
